Source: PubChem BioAssay (several laboratories)
Only some compounds are listed: those with a hit (about 4.2% of all), similar ones and a draw of the others.
KCNQ1 block – human KCNQ1 channel inhibition | P51787 | CHO-K1 KCNQ1, FluxOR thallium flux fluorescence; active compounds read high | B-score at 10 µM | actives 1.3% (n = 310,000);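 active = compounds whose thallium flux B-score, printed positive for inhibition, exceeds three library SD while starting fluorescence stays within three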;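 also: channel opened by potassium depolarization with thallium stimulus after 20 min compound exposure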
KCNQ1 pot – potentiates or activates the human KCNQ1 potassium channel. B-score at 10 µM. actives 0.35% (n = 310,000). CHO-K1 KCNQ1, thallium flux FluxOR fluorescence; active compounds read high. AID 2648. P51787;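 active = fluorescence ratio B-score, a plate-corrected score, at least three library SD, with initial intensity B-score within 5 SD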
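Material: CHO-K1 cells stably expressing KCNQ1. Medium: assay buffer for compound exposure, DMSO matched across wells. Reagent: K+/Tl+ depolarizing stimulus. Compound dosing: single-concentration screen. Times: 37 °C overnight plating, 90-min dark dye load, 20-min compound pretreatment. Technique: FluxOR Tl+ flux fluorescence.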
AI-2 QS mod – Vibrio harveyi AI-2 quorum sensing modulation; Vibrio harveyi JMH597 AI-2 luminescence/OD600 ratio, 9 h; active compounds read low; strain lacks LuxN and CqsS sensors; 0 = neutral-control median; activity change, % at 7.5 µM; actives 0.4% (n = 300,000); in the data active = activity change below about -75%, passing the limit was not always enough;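 also: luminescence divided by OD600 gain over 9 h not by final OD600 alone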
hERG protect – shields human hERG channel from block by proarrhythmic agents. Q12809. actives 0.51% (n = 310,000). activation (rescue from dofetilide block), less the hit threshold, % at 10 µM. AID 1511. CHO-hERG, FluxOR thallium flux, dofetilide IC70 present;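 active = activation above the mean of controls blocked by dofetilide plus 5 SD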;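 also: thallium influx through hERG after potassium depolarization seen as dye fluorescence rise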
Cl transport mod – KCC2 (human) Cl- transport modulation | B-score of Tl+ flux slope (higher = more flux/activation; lower = inhibition) at 10 µM | Q9H2X9 | actives 2.2% (n = 190,000) | KCC2 cells, thallium flux FluoZin-2 fluorescence;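 active = thallium flux slope and its plate-corrected score both differing from the plate sample mean at a set confidence after two filtering rounds, in either direction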;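 also: slope of fluorescence scaled to starting intensity during 10 to 20 s after thallium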
Target sequence (Q9H2X9 whole entry, looked up): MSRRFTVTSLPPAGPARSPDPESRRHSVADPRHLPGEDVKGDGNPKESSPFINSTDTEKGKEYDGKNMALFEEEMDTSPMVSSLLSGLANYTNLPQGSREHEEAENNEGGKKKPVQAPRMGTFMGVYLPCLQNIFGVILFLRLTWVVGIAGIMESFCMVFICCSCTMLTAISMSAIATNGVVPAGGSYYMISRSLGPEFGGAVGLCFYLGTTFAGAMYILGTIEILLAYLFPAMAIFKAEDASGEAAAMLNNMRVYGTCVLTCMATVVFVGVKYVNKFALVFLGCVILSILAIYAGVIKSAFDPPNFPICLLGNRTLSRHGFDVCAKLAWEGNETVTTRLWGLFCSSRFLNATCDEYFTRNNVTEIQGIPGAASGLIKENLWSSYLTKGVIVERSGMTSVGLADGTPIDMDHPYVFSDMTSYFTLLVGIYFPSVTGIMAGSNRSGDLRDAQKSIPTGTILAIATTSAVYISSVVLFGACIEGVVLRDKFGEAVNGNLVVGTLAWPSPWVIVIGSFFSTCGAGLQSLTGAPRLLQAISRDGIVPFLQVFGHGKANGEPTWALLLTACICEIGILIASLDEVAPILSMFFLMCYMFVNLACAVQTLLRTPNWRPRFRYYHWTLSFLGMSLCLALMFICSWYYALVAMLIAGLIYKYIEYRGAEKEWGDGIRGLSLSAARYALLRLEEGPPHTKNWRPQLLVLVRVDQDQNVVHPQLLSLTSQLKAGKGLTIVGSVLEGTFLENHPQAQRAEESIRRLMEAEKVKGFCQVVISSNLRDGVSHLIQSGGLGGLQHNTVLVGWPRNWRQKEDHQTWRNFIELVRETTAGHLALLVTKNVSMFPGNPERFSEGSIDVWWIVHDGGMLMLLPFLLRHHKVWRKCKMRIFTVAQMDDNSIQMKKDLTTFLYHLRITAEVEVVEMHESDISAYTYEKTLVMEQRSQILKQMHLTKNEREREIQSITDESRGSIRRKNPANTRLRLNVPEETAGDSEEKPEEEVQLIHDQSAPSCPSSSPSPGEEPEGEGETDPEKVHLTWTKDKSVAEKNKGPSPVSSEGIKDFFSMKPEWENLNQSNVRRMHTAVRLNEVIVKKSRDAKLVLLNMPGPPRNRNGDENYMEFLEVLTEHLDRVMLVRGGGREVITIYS
SUMO Mot1 rescue – blocks SUMOylation pathway, rescuing yeast Mot1-301 growth. S. cerevisiae Mot1-301 growth rescue, ATP luminescence, 38.5C; percent above DMSO median, 100 means doubled. growth rescue, % at 18.8 µM. actives 1% (n = 320,000). AID 2716;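 active = every valid replicate shows activation above 250% relative to neutral control wells; inactive = the rest, any valid replicate at or below 250%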;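 also: OY570 slx delta 5 strain wells were the positive control but not used for scaling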
Active calls of the source: *; i = inactive; . = no result given.

SMILES	KCNQ1 block	KCNQ1 pot	AI-2 QS mod	hERG protect	Cl transport mod	SUMO Mot1 rescue
O=C(Nc1ccccc1)c1ccc(Br)o1	i	i	0	-3	0.095	4
CC1CCCCN1S(=O)(=O)c1ccc(S(=O)(=O)N2CCN(C)CC2)cc1 (configuration not stated)	i	i	18	-8	.	-1
CC(=O)c1c(C)[nH]c(C(=O)Nc2nc(-c3ccc(-c4ccccc4)cc3)cs2)c1C	8*	i	12	-29	1.4	304
CCOC(=O)C1CCN(C(=O)c2cc3cc(C)ccc3[nH]2)CC1	i	i	15	-2	.	21
O=C(NC(=S)Nc1cc([N+](=O)[O-])ccc1Cl)c1ccccc1	i	i	-9	-5	11*	-2
N#Cc1c(NC(=O)CSc2n[nH]c(Cc3ccccc3)n2)oc(-c2ccccc2)c1-c1ccccc1	9*	i	40	-7	-1.3	-21
COc1ccccc1-c1cn(S(=O)(=O)c2ccc(F)cc2)nc1N	i	i	14	-2	.	-4
CCCCN(CCCC)C(=S)N/N=C/c1c(C)[nH]n(-c2ccccc2)c1=O	i	29*	54	-7	23*	-9
c1ccc2c(Nc3nncs3)c3ccccc3nc2c1	i	i	22	-7	-0.27	314*
Cc1ccccc1NCC(=O)N/N=C/c1c(C)c(C(=O)c2ccc(Cl)cc2)n2ccccc12	7*	i	-1	-22	-0.77	10
CCN(CC)CCN(C(=O)c1ccc2c(c1)CCCC2)c1nc2ccc(C)cc2s1	12*	i	24	-31	.	-8
O=C(O)CCCCCNC(=O)c1ccccc1Br	i	i	19	5.4*	0.27	0
N#C/C(=C\c1ccc(C#N)cc1)C(=O)N1CCCC1	6*	i	18	-13	-0.085	10
Clc1ccc(-c2nnc(CSc3nnc(-c4cccs4)n3Cc3ccccc3)o2)cc1	8*	i	18	-21	-1.6	5
Cc1ccc(S(=O)(=O)N2[C@@H](c3ccc(Cl)c(Cl)c3)C(C(=O)O)=C[C@H]2C(C)(C)C)cc1	.	.	.	.	.	312*
O=C(Nc1ccccc1)Nc1ccc(C(=O)N2CCCC2)cc1	i	i	13	-2	-1.4	-47
COC(=O)C1=C(C)NC(=O)/C1=C\c1cc(C)n(-c2ccc(F)cc2)c1C	i	i	20	-6	-0.59	3
COc1ccc(CCNC(=O)CC2SC(=NCc3ccccc3OC)NC2=O)cc1 (configuration not stated)	i	i	13	4.9*	-0.59	-11
COc1ccc(S(N)(=O)=O)cc1C(=O)OCC(=O)N1CCCC(C)C1 (configuration not stated)	.	.	.	.	.	-5
O=C(NCc1ccccn1)c1cccc(NS(=O)(=O)c2cccc(F)c2)c1	i	i	18	-3	-0.29	-7
O=C(COC(=O)C1CCC(=O)N1)Nc1ccc(Oc2ccccc2)cc1 (configuration not stated)	i	i	-5	33*	-1.1	25
O=C(Nc1ccccc1Cl)c1cccc(NS(=O)(=O)c2ccccc2)c1	.	.	.	.	-1.8	.
CCn1c(N)[n+](CC(=O)Nc2ccc(SC(F)F)cc2)c2ccccc21	i	i	8	-22	0.77	-5
Cc1ccc(NS(=O)(=O)c2ccc(NC(=O)c3cccs3)cc2)cc1	i	i	19	-5	.	3
COc1cccc(NC(=S)NCCN2CCOCC2)c1	i	12*	21	-12	0.35	-1
SMILES	KCNQ1 block	KCNQ1 pot	AI-2 QS mod	hERG protect	Cl transport mod	SUMO Mot1 rescue
Cc1ccc(CSc2ncnc3c2cnn3-c2ccc(C)cc2)cc1	i	i	-10	-9	16*	8
COc1ccc(C(=O)Nc2cccc(NC(=O)c3cccs3)c2)cc1OC	i	i	15	-7	.	4
Cc1cccc(CSCCNC(=O)CCSc2ccccc2)c1	i	i	2	-12	-2	14
Cc1ccc(S(=O)(=O)c2cc3ccccc3nc2N)cc1	i	i	7	-8	-0.32	-5
COCCNC(=O)/C(C#N)=c1\s/c(=C\c2ccccc2OC(F)F)c(=O)n1Cc1ccccc1	i	i	30	-21	0.31	4
S=c1nc[nH]c2c1sc1nc(-c3ccccc3)c3c(c12)CCCC3	i	60*	1	52*	20*	4
O=C(CCCSc1ccc(Cl)cc1)Nc1ccccc1O	9*	i	-47	-14	.	5
C#CCOCCOCCOCCNc1nc(N2CCN(C(=O)[C@H](CCC(=O)O)n3cc([C@@H](N)[C@H](C)CC)nn3)CC2)nc(N2CCN(C(=O)[C@H](CCCCN)n3cc([C@@H](N)CC(N)=O)nn3)CC2)n1	.	.	.	.	.	-3
COc1ccc(C)cc1NC(=O)C(=O)NNC(=O)COc1ccc(Cl)cc1	i	59*	10	88*	78*	-21
O=C(N/N=C/c1ccc([N+](=O)[O-])o1)c1cn(-c2ccccc2)nc1-c1ccc(Cl)cc1	i	i	13	8.3*	-0.094	-3
O=C(Nc1ccc(F)cc1)c1cc(-c2ccncc2)nc2c(Cl)cccc12	i	i	12	-14	.	-23
Cc1ccc2c(C)nc(NC3=NCN(C(C)C)CN3)nc2c1	.	.	.	.	-0.28	.
COc1cc(/C=N/N=C(N)N)ccc1OCc1ccccc1Cl	10*	i	20	-30	-0.48	26
NC(=O)c1cccnc1Oc1ccccc1	i	i	12	-7	.	350*
CCC(C)NC(=O)c1cc2c(=O)n(CC)c3ccccc3c2s1 (configuration not stated)	i	i	9	-10	.	5
O=C(c1ccco1)N1CCC(c2nc3c(nnn3Cc3ccc(F)cc3)c(=O)[nH]2)CC1	i	i	.	-7	.	-19
Cc1ccc(NC(=S)NC(=O)c2cncc(Br)c2)cc1Cl	i	i	16	8.8*	.	13
CC(C)(C)OC(=O)NCCCCCc1nnc(SCC(N)=O)o1	i	i	20	4.6*	0.68	-9
CCc1cc(C(=O)OC)c(NC(=O)CSc2nccn2C)s1	i	i	13	-14	.	-1
CCN1CCN(C(=S)NC(=O)/C=C/c2cccs2)CC1	i	i	-15	-6	.	676*
